# Source: PubChem
# An excerpt weighted towards active compounds, which were near 1.9% of everything screened.
# LEDGF integ inh – blocks HIV-1 LEDGF/p75-dependent DNA integration; 370,000 compounds, 0.64% hits; inhibition, % at 3.7 µM; AID 743269; TR-FRET IN-LEDGF/p75 DNA integration, Eu/Cy5;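 active means inhibition above the screen-wide mean plus 3 SD, cut at about 13% in these data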;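 further: signal is the Cy5 over europium emission ratio at 671 and 618 nm; 0% = plate median of compound wells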
# MBD2 inh – MBD2-methylated oligo binding inhibition. 370,000 compounds, 0.31% hits. inhibition, % at 4.4 µM. TR-FRET, MBD2 binding to methylated oligonucleotide; in the data active means inhibition above about 13%
# Rin1-Abl PPI inh – blocks binding of human Rin1 to Abl; P00519+Q13671; 360,000 compounds, 0.4% hits; AID 588664; TR-FRET Rin1/Abl binding, biochemical; inhibition, % at 7.35 µM; in the data active means inhibition above about 5%, passing the limit was not always enough
# UHRF1 binding – UHRF1 methyl-DNA binding inhibition; UHRF1 binding to methylated oligo, TR-FRET; inhibition, % at 4.4 µM; 370,000 compounds, 0.75% hits; AID 687016; in the data active means inhibition above about 21%;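 further: UHRF1 SRA domain binding a hemimethylated CpG hairpin DNA probe; 0% = median of test compound wells and 100% = reference inhibitor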
# TDP2 absorb – blocks human TDP2 phosphodiesterase activity; O95551; recombinant TDP2, T5PNP hydrolysis, p-nitrophenol absorbance 415 nm; inhibition, % at 12.8 µM; 370,000 compounds, 0.34% hits; AID 720702;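 active means inhibition above the mean of all tested compounds plus 3 SD, set per campaign, cut at about 25% in these data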;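 further: 0% = DMSO with enzyme and 100% = buffer with substrate but no TDP2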
# Target sequence (O95551 whole entry, looked up): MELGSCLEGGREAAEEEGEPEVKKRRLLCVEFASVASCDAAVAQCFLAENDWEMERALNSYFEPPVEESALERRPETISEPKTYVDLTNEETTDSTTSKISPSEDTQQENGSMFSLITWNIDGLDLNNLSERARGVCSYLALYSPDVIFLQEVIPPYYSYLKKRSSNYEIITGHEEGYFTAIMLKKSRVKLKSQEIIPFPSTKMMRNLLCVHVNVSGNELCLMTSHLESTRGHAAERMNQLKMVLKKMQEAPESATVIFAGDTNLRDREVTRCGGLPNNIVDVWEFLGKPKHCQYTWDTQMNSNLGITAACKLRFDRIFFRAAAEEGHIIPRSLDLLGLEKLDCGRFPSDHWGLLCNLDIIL
#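 System: recombinant human TDP2 / Amount: 120 nM TDP2 per well / Also added: 5 mM T5PNP chromogenic substrate / Doses: 12.8 µM single point, 1% DMSO / Incubation: 2 h at 37 °C / Detection: p-Nitrophenol epi absorbance / Evaluation: % inhibition relative to enzyme-containing and enzyme-free wells / Repeats: singlicate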
# IN multimer act – activates HIV-1 integrase multimerization in LEDGF counter-screen; activation, % at 7.7 µM; TR-FRET HIV-1 integrase multimerization, biochemical; shares compounds with LEDGF integ inh; 2,000 compounds, 17% hits; in the data active means activation above about 8.9%
# TRFRET interf – TR-FRET optical interference, LEDGF/p75 integration counter-screen; shares compounds with LEDGF integ inh; TR-FRET optical interference counterscreen, HIV-1 IN multimerization; inhibition, % at 7.7 µM; 2,000 tested, under 10 active;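 active means inhibition above the mean over all tested compounds plus 3 SD, which no compound reached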;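 further: 0% = integrase with antibodies and DMSO and 100% = antibodies without integrase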
# LEDGF integ conf – confirmation of HIV-1 LEDGF/p75-dependent integration inhibitors. shares compounds with LEDGF integ inh. TR-FRET LEDGF/p75-dependent HIV-1 integration, biochemical. inhibition, % at 3.7 µM. 2,000 compounds, 36% hits; in the data active means inhibition above about 14%
# An asterisk follows results filed as active; . = no result shown.
SMILES,LEDGF integ inh,MBD2 inh,Rin1-Abl PPI inh,UHRF1 binding,TDP2 absorb,IN multimer act,TRFRET interf,LEDGF integ conf
COC(=O)c1ccc(Cn2ccc3ccc(-c4ccc5ccn(C(=O)c6ccccc6)c5c4)cc32)cc1,-2,-2,.,-1,-1,.,.,.
Cn1ccc2ccc(-c3ccc4c(c3)[C@]3(CCC[C@@H](OCc5ccccc5)[C@@H]3NC(=O)CCc3ccccc3)C(=O)N4Cc3ccccc3)cc21,-2,-2,.,-1,10,.,.,.
CCc1nnc(NC(=O)CCC(=O)NC2CCCC2)s1,0,3,-1,0,5,.,.,.
N=c1c(C(=O)NCCc2ccccc2)cc2c(=O)n3ccccc3nc2n1Cc1ccco1,17*,-2,-4,-4,-11,2,-8,11
CCCCCC[C@@H](CN(CCCC)S(C)(=O)=O)c1ccccc1,-1,-1,.,0,6,.,.,.
CCOC(=O)N1CCN(C(=O)c2ccc3nc4ccc(Cl)cc4c(=O)n3c2)CC1,18*,-4,1,1,-23,1,-3,0
C=CCN(CC=C)C(=S)NC(=O)c1ccc(-c2ccccc2)cc1,23*,2,-2,-5,3,0,0,17*
COc1ccc2ccccc2c1C=Nn1c(-c2cc(-c3ccccc3)n[nH]2)n[nH]c1=S,-4,-1,.,-2,8,.,.,.
COc1ccc(CNC(=O)OC2CC3CC2[C@H]2CCCCN2C3)cc1 (some centres not stated),2,5,.,1,6,.,.,.
O=C1C(N2CCOCC2)=Cc2cccc3cccc1c23,7,-22,-6,-14,5,.,.,.
O=S(=O)(Nc1ccc(Cc2ccncc2)cc1)N1CCCC1,25*,-1,0,-1,9,1,-5,2
CC(C(=O)Nc1cccc([N+](=O)[O-])c1)[n+]1ccccc1 (configuration not stated),-5,-1,7,1,0,.,.,.
COc1cc(C(=O)NC(=S)N(CCc2ccccc2)CCc2ccccc2)cc(OC)c1OC,14*,-2,-1,-6,-4,0,-1,6
CC(CNc1ccccc1O)C(=O)O (configuration not stated),23*,-6,1,19,11,11*,-39,-1
Cc1nnc(NC(=O)CSc2nnc(-c3ccccc3)n2C)s1,18*,0,0,2,-1,-1,3,-3
CCCCN1CCS(=O)(=O)N(Cc2ccc(Cl)cc2)C(C(=O)OC)C1 (configuration not stated),1,6,.,-1,3,.,.,.
Cc1ccc(CN2CCCCC(NC(=O)Nc3ccccc3)C2=O)cc1 (configuration not stated),1,2,.,-1,3,.,.,.
CC(=O)c1ccc(NC(=S)NC(=O)Cc2ccc(Cl)cc2)cc1,15*,0,3,4,4,8,-28,-3
COc1ccc(-n2c(SCC(=O)Nc3ccccc3-c3ccccc3)nnc2-c2ccccc2)cc1,0,4,.,1,-6,.,.,.
O=C(CCN1CCOCC1)N1c2ccccc2Sc2ccc(Cl)cc21,17*,4,-1,1,1,-2,9,3
CCC(C)(C)NC(=O)C(c1cccc(OC)c1OC)N(C(=O)CCC(=O)Nc1cc(C)on1)C(C)C (configuration not stated),16*,-5,3,0,1,-1,3,-14
O=C1OC(c2cccs2)=N/C1=C\c1ccc(-c2ccccc2Cl)o1,5,-4,-1,-1,0,.,.,.
CC1(OC(=O)C2CCCC2)C(=O)C=C2C=C3CCCCN3C=C2C1=O (configuration not stated),.,.,-2,.,.,.,.,.
O=c1c2ccccc2nc2n1CCC2,15*,-4,2,0,9,0,-1,34*
CC(C)CC1=NN2C(=N)/C(=C\c3coc4ccccc4c3=O)C(=O)N=C2S1,26*,-3,0,-13,2,0,-1,23*
SMILES,LEDGF integ inh,MBD2 inh,Rin1-Abl PPI inh,UHRF1 binding,TDP2 absorb,IN multimer act,TRFRET interf,LEDGF integ conf
Cc1ccc(C(=O)N/C(=C\c2ccc(-c3ccccc3[N+](=O)[O-])o2)C(=O)NCCCN(C)C)cc1,2,-9,-3,-5,18,.,.,.
NC[C@H](O)c1ccc(O)c(O)c1,15*,4,6,5,3,1,-7,-10
CCc1ccc(NC(=O)COC(=O)/C=C/c2ccco2)cc1,27*,4,4,25*,-2,2,-9,0
CCOC(=O)Nc1nc(C)c(C(=O)c2ccc(Cl)cc2)s1,-2,-4,-3,-4,-4,.,.,.
Cc1ccc(NC(=O)CCS(=O)(=O)c2ccccc2)c(C)c1,-1,5,.,-3,16,.,.,.
CCCOc1ccc(C2=NNC(=O)CC2)cc1,-2,-4,-2,-4,-2,.,.,.
Cn1ccc2c(N(Cc3ccccc3)Cc3ccccc3)cc3c(c21)C1CCC3O1 (configuration not stated),20*,-10,-2,-5,7,-1,4,-3
Cc1ccc(S(=O)(=O)N2CCN(C(=O)c3cc4c(s3)CCCC4)CC2)cc1,6,-2,4,5,-5,.,.,.
Cc1cc(C)n2nc(-c3ccsc3-n3c(C)ccc3C)cc2n1,24*,0,4,0,-2,4,-21,20*
COCc1cc(N2CCN(C(=O)OC(C)(C)C)C[C@H]2C)ccc1N1CC[C@@H](O)C1,14*,6,.,1,3,5,-18,0
CCOC(=O)/C=C/C(=O)Nc1cccc([N+](=O)[O-])c1,.,.,3,.,.,.,.,.
CCOC(=O)C1=c2s/c(=C\c3ccncc3)c(=O)n2C(N)=C(C(=O)OC)C1c1ccncc1 (configuration not stated),-6,-9,2,-2,3,.,.,.
N#Cc1cccc(NC(=O)OCCN2C(=O)CCC23CCC(c2ccccc2)CC3)c1 (configuration not stated),-3,-1,.,1,4,.,.,.
O=C(Cn1cncn1)NCc1ccc(Cl)cc1,19*,0,1,-3,-5,0,-1,-1
N#CC1=C(N)n2c(s/c(=C\c3ccco3)c2=O)=C(C#N)C1c1ccco1 (configuration not stated),38*,12,0,41*,-4,18*,-91,66*
